According to ChEMBL document CHEMBL3112420, “Discovery of 8-cyclopentyl-2-[4-(4-methyl-piperazin-1-yl)-phenylamino]-7-oxo-7,8-dihydro-pyrido[2,3-d]pyrimidine-6-carbonitrile (7x) as a potent inhibitor of cyclin-dependent kinase 4 (CDK4) and AMPK-related kinase 5 (ARK5)” (J Med Chem, 2014):
The source made the active and inactive calls. No cut-off for these calls is given here.

Legend:
K562 = experiment: Cytotoxicity against human K562 cells after 96 hrs by Cell-Titer Blue assay; type: functional, cell-based; details: K562, 96 h
[1] = molecular target: T1, Cyclin-dependent kinase 4/cyclin D1 (Homo sapiens) (UniProt P11802+P24385); experiment: Inhibition of recombinant CDK4/cyclinD1 in human MDA-MB-231 cells assessed as inhibition of retinoblastoma phosphorylation at Ser780 at 0.5 to 5 uM after 24 hrs by Western blotting analysis; type: cell-based
How it was run: (§1)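 Breast carcinoma cells were given increasing concentrations for 24 h. Total lysates (100 μg, 10% SDS-PAGE) were immunoblotted with antibodies against Ser780-phosphorylated and non-phosphorylated RB. Bands were read on an infrared scanning system.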

MCF7 [2] = experiment: Cell cycle arrest in human MCF7 cells assessed as accumulation at G1 phase at 0.5 to 1 uM after 24 hrs by propidium iodide staining-based flow cytometric analysis; type: functional
How it was run: (§2)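 Cells plated at 1.0 × 10^6 per dish, then treated 24 h later with increasing concentrations for 24 h. Floating and adherent cells were pooled, PBS-washed and fixed in ice-cold 70% ethanol for at least 24 h. They were then stained with propidium iodide plus RNase A for 30 min at 37 °C. Percentage of cells in each phase was read by flow cytometry.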

MDA-MB-231 [3] = experiment: Induction of apoptosis in human MDA-MB-231 cells assessed as PARP cleavage after 24 hrs by Western blotting analysis; type: functional, cell-based
HeLa = experiment: Cytotoxicity against human HeLa cells after 96 hrs by Cell-Titer Blue assay; type: functional
Mus musculus = experiment: Toxicity in NCR nude mouse xenografted with human MDA-MB-231 cells assessed as weight loss at 50 mg/kg, ip […] administered on alternative days measured every 2 days up to 21 days; type: organism-based; parameters: dose 50 mg/kg, route intraperitoneal; details: in vivo
How it was run: (§3)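 MDA-MB-231 cells orthotopically implanted into mammary fat pads of 6–8 week old female nude mice (n=11 per group). Dosing began when average tumour volume reached 100 mm3. Lactate salt in PBS or vehicle was given intraperitoneally every other day (Q2D). Tumour volumes and body weights were recorded every 2 days over 21 days; mean ± SEM.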

MDA-MB-231 [4] = experiment: Antitumor activity against human MDA-MB-231 cells xenografted in NCR nude mouse assessed as decrease in tumor weight at 50 mg/kg, ip […] administered on alternative days measured every 2 days up to 21 days; type: functional, organism-based; parameters: dose 50 mg/kg; how it was run: as §3
[5] = Cytotoxicity against human HFL cells after 96 hrs by Cell-Titer Blue assay; type: cell-based
[6] = Cytotoxicity against human Z138C cells after 96 hrs by Cell-Titer Blue assay; type: functional
MDA-MB-231 [7] = experiment: Inhibition of PI3K in human MDA-MB-231 cells assessed as inhibition of Akt phosphorylation at Ser473 at 0.1 to 10 uM after 24 hrs by Western blotting analysis; type: cell-based
How it was run: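 Total lysates (100 μg) were run on 10% SDS-PAGE and immunoblotted for Ser473-phosphorylated and total AKT, with GAPDH as loading control. Detection used infrared-dye secondary antibodies.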

MCF7 [8] = experiment: Induction of apoptosis in human MCF7 cells assessed as PARP cleavage at 1 to 10 uM after 24 hrs by Western blotting analysis; type: functional, cell-based
[9] = Cytotoxicity against human DLD1 cells after 96 hrs by Cell-Titer Blue assay; type: functional; details: DLD-1, 96 h
MCF7 [10] = experiment: Induction of apoptosis in human MCF7 cells assessed as PARP cleavage after 24 hrs by Western blotting analysis; type: functional, cell-based
[11] = Cytotoxicity against human SKBR3 cells after 96 hrs by Cell-Titer Blue assay; type: functional; details: SK-BR-3, 96 h
MDA-MB-231 [12] = experiment: Cell cycle arrest in human MDA-MB-231 cells assessed as accumulation at G1 phase at 0.5 to 1 uM after 24 hrs by propidium iodide staining-based flow cytometric analysis; type: functional; how it was run: as §2
[13] = Cytotoxicity against human U266 cells after 96 hrs by Cell-Titer Blue assay; type: functional; details: U-266, 96 h
[14] = Cytotoxicity against human GRANTA-519 cells after 96 hrs by Cell-Titer Blue assay; type: functional; details: Granta-519, 96 h
NCI-H417 = experiment: Cytotoxicity against human NCI-N417 cells after 96 hrs by Cell-Titer Blue assay; type: functional; details: NCI-H417, 96 h
[15] = Cytotoxicity against human Capan1 cells after 96 hrs by Cell-Titer Blue assay; type: functional; details: CAPAN-1, 96 h
[16] = Cytotoxicity against human U87 cells after 96 hrs by Cell-Titer Blue assay; type: functional, U-87MG ATCC; details: U-87 MG
[17] = Cytotoxicity against human SNU449 cells after 96 hrs by Cell-Titer Blue assay; type: functional; details: SNU-449, 96 h
COLO 205 = experiment: Cytotoxicity against human COLO205 cells after 96 hrs by Cell-Titer Blue assay; type: functional; details: COLO 205, 96 h
NCI-N87 = experiment: Cytotoxicity against human NCI-N87 cells after 96 hrs by Cell-Titer Blue assay; type: functional; details: NCI-N87, 96 h
MDA-MB-468 = experiment: Cytotoxicity against human MDA-MB-468 cells after 96 hrs by Cell-Titer Blue assay; type: functional; details: MDA-MB-468, 96 h
[18] = molecular target: Cyclin-dependent kinase 4/cyclin D1 (Homo sapiens, UniProt P11802); experiment: Inhibition of CDK4/cyclinD1 (unknown origin); type: protein-complex assay
Chain of Cyclin-dependent kinase 4/cyclin D1 (P11802 whole entry): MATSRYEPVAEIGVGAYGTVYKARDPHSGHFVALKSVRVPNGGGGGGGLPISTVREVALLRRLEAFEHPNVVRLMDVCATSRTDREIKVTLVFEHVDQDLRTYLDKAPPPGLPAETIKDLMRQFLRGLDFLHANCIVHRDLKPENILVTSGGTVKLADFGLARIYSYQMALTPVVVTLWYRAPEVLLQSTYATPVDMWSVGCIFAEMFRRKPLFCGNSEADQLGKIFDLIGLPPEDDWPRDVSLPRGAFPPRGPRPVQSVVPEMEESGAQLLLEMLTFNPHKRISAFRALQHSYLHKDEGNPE
Chain of Cyclin-dependent kinase 4/cyclin D1 (P24385 whole entry, further chain): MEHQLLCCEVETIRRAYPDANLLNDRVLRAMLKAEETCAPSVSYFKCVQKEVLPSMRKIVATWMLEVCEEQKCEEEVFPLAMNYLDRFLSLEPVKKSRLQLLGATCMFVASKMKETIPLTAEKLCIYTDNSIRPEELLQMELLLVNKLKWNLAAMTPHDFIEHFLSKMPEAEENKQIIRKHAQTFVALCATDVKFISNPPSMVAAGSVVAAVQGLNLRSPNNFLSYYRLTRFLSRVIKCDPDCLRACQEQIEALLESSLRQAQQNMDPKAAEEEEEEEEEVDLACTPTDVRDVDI

[19] = molecular target: T1, Cyclin-dependent kinase 4/cyclin D1 (Homo sapiens); experiment: Inhibition of recombinant CDK4/cyclinD1 in human MCF7 cells assessed as inhibition of retinoblastoma phosphorylation at Ser780 at 0.5 to 5 uM after 24 hrs by Western blotting analysis; type: cell-based; how it was run: as §1
HCT-15 = experiment: Cytotoxicity against human HCT15 cells after 96 hrs by Cell-Titer Blue assay; type: functional; details: HCT-15, 96 h
[20] = Cytotoxicity against human SNU398 cells after 96 hrs by Cell-Titer Blue assay; type: functional; details: SNU-398, 96 h
[21] = molecular target: Tyrosine-protein kinase ABL1 (Homo sapiens, UniProt P00519); experiment: Inhibition of ABL (unknown origin)
Chain of Tyrosine-protein kinase ABL1 (P00519 whole entry): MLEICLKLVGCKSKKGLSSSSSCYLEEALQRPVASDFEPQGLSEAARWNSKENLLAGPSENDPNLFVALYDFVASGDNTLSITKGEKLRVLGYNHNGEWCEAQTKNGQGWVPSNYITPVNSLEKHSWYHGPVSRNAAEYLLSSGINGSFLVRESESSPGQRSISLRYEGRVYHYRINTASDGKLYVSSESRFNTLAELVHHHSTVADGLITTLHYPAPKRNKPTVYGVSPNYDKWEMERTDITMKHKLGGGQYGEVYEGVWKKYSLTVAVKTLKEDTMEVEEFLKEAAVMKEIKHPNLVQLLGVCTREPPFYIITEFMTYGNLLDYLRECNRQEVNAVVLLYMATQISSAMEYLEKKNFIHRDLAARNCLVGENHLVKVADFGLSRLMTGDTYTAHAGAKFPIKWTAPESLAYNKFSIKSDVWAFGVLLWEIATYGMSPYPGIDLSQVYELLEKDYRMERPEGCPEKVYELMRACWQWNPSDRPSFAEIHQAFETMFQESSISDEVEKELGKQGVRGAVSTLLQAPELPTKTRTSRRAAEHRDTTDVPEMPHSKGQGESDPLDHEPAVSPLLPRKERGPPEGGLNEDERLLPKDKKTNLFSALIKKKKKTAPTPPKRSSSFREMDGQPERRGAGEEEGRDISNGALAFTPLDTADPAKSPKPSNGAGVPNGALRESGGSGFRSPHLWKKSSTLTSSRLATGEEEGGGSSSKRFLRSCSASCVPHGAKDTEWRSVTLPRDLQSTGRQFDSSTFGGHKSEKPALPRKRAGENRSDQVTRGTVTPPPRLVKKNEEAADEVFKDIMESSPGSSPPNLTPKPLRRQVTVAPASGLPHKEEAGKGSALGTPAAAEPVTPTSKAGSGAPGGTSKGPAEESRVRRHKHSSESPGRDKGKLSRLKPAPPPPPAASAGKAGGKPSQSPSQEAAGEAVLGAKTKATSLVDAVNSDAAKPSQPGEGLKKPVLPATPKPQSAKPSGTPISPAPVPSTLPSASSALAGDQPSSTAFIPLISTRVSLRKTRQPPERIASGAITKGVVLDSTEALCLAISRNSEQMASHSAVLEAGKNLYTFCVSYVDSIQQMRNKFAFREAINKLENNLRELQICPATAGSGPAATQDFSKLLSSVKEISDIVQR

SK-OV-3 = experiment: Cytotoxicity against human SKOV3 cells after 96 hrs by Cell-Titer Blue assay; type: functional; details: SK-OV-3, 96 h
[22] = molecular target: Receptor-type tyrosine-protein kinase FLT3 (Homo sapiens, UniProt P36888); experiment: Inhibition of FLT3 (unknown origin)
Chain of Receptor-type tyrosine-protein kinase FLT3 (P36888 whole entry): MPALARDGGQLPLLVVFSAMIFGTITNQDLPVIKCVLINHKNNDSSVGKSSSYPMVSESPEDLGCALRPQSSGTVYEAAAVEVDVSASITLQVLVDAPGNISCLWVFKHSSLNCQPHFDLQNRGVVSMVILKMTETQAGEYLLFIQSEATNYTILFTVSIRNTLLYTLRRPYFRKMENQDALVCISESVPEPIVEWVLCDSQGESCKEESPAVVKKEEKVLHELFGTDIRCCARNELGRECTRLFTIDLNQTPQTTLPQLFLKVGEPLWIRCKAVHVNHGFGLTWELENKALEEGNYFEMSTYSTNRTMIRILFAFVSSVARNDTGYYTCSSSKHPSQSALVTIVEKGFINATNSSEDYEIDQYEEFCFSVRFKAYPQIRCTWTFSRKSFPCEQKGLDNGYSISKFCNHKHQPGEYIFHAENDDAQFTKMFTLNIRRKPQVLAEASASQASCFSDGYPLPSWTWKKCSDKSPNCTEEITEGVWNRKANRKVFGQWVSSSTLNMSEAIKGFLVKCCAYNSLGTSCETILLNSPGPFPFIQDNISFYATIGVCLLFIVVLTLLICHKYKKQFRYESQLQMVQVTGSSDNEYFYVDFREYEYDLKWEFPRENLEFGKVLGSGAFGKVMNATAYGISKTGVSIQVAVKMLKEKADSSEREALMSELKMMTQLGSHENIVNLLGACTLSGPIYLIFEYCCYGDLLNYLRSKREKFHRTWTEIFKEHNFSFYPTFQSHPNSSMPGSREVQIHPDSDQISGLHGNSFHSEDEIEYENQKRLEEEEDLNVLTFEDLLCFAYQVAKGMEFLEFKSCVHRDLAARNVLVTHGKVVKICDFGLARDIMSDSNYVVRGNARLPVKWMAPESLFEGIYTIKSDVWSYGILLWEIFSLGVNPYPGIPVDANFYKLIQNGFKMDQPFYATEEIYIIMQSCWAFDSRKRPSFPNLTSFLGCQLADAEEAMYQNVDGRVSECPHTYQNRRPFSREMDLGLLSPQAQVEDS

[23] = molecular target: Tyrosine-protein kinase Fyn (Homo sapiens, UniProt P06241); experiment: Inhibition of FYN (unknown origin)
Chain of Tyrosine-protein kinase Fyn (P06241 whole entry): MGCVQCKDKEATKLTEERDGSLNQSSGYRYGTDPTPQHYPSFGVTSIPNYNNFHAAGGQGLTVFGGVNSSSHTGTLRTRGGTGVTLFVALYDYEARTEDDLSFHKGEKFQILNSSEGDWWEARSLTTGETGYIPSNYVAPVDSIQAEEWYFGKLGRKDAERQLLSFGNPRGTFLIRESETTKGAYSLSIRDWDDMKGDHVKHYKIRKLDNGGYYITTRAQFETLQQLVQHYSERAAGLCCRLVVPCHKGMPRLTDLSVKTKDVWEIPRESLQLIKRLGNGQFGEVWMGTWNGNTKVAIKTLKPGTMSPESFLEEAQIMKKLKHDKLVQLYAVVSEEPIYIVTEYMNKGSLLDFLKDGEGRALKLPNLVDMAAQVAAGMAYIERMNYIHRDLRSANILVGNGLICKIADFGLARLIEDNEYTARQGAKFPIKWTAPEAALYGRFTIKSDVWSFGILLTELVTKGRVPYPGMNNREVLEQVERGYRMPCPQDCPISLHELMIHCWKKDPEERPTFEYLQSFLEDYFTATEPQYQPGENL

[24] = molecular target: Macrophage colony-stimulating factor 1 receptor (Homo sapiens, UniProt P07333); experiment: Inhibition of FMS (unknown origin)
Chain of Macrophage colony-stimulating factor 1 receptor (P07333 whole entry): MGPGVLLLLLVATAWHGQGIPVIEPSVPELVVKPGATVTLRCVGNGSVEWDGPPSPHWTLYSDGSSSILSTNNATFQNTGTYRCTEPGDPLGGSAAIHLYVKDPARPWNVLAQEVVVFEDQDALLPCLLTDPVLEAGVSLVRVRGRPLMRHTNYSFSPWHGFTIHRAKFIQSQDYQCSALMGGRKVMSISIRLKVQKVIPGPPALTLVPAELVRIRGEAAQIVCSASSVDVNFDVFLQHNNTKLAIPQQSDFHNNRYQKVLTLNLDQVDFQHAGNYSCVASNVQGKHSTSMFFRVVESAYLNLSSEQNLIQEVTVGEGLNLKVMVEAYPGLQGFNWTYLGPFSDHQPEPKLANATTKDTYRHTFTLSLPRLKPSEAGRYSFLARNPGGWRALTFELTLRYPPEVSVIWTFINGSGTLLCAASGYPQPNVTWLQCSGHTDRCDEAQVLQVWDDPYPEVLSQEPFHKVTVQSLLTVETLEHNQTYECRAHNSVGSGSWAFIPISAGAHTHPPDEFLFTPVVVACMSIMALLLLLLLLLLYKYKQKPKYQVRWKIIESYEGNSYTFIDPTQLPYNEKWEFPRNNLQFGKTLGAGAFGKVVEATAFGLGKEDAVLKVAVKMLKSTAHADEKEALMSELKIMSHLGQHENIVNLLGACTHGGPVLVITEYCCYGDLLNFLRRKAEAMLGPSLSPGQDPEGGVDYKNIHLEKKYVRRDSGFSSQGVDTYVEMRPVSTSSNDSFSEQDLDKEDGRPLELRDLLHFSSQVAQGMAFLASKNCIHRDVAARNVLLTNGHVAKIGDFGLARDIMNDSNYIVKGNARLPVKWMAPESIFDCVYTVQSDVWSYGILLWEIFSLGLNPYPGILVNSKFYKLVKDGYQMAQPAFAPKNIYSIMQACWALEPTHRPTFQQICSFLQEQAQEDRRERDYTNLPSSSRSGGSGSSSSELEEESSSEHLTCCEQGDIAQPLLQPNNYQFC

[25] = Cytotoxicity against human HCC1428 cells after 96 hrs by Cell-Titer Blue assay; type: functional; details: HCC1428, 96 h
MCF7 [26] = experiment: Cell cycle arrest in human MCF7 cells assessed as accumulation at sub-G1 phase at 0.5 to 1 uM after 48 hrs by propidium iodide staining-based flow cytometric analysis; type: functional
[27] = Cytotoxicity against human SNU5 cells after 96 hrs by Cell-Titer Blue assay; type: functional; details: SNU-5, 96 h
[28] = Toxicity in CD-1 mouse […] assessed as survival rate at 200 mg/kg, ip administered for 5 days measured after 10 days; type: organism-based; parameters: dose 200 mg/kg, route intraperitoneal; details: in vivo
How it was run: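 Female CD-1 mice (n=3) were given 200 mg/kg ip on 5 consecutive days. They were then monitored for signs of toxicity, with survival followed beyond 10 days after injection. This came after an initial single-dose test at 100 or 200 mg/kg ip with 7-day monitoring.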

What does the source list for CN1CCN(c2ccc(Nc3ncc4cc(C#N)c(=O)n(C5CCCC5)c4n3)cc2)CC1 [NARAZACICLIB]?
GI50 (K562): 0.1 µM; IC50 (K562): 0.05 µM; inhibition [1]: Active; Activity (MCF7 [2]): Active; Activity (MDA-MB-231 [3]): Dose-dependent effect; GI50 (HeLa): 0.75 µM; Activity (Mus musculus): Non-toxic; Activity (MDA-MB-231 [4]): Active; GI50 at 96 h [5]: 5 µM; GI50 [6]: 0.025 µM; inhibition (MDA-MB-231 [7]): Active; Activity (MCF7 [8]): Active; GI50 [9]: 0.1 µM; Activity (MCF7 [10]): Dose-dependent effect; GI50 [11]: 0.15 µM; Activity (MDA-MB-231 [12]): Active; GI50 [13]: 0.2 µM; GI50 [14]: 0.025 µM; GI50 (NCI-H417): 0.25 µM; GI50 [15]: 0.5 µM; GI50 [16]: 0.1 µM; GI50 [17]: 0.75 µM; GI50 (COLO 205): 0.1 µM; GI50 (NCI-N87): 0.9 µM; GI50 (MDA-MB-468): 2 µM; IC50 [18]: 0.0038 µM; inhibition [19]: Active; GI50 (HCT-15): 0.3 µM; GI50 [20]: 0.2 µM; IC50 [21]: 0.0533 µM; GI50 (SK-OV-3): 0.75 µM; IC50 [22]: 0.0122 µM; IC50 [23]: 0.0111 µM; IC50 [24]: 0.01 µM; GI50 [25]: 0.3 µM; Activity (MCF7 [26]): Active; GI50 [27]: 0.1 µM; survival at 240 h [28]: 100%
